Assay results from ChEMBL document CHEMBL1134387, “Synthesis and biodistribution of a new oxo-technetium-99m bis(aminothiol) complex as a potential melanoma tracer” (J Med Chem, 2001).

Experiments:
Type in all cases: ADME, organism-based
[1] = tested on: Mus musculus; assay: Tumor to blood radioactivity ratio was determined in mice at 1 hr after (iv) administration in presence of [125I]-BZA; conditions: tumour
[2] = tested on: Mus musculus; assay: Tumor to blood radioactivity ratio was determined in mice at 24 hr after (iv) administration in presence of [125I]-BZA; conditions: tumour
[3] = tested on: Mus musculus; assay: Tumor to blood radioactivity ratio was determined in mice at 3h after (iv) administration in presence of [125I]-BZA; conditions: tumour
[4] = tested on: Mus musculus; assay: Tumor to blood radioactivity ratio was determined in mice at 6 hr after (iv) administration in presence of [125I]-BZA; conditions: tumour
[5] = tested on: Mus musculus; assay: Tumor to liver radioactivity ratio was determined in mice at 24 hr after (iv) administration in presence of [125I]-BZA; conditions: in vivo
[6] = tested on: Mus musculus; assay: Tumor to liver radioactivity ratio was determined in mice at 3h after (iv) administration in presence of [125I]-BZA; conditions: in vivo
[7] = tested on: Mus musculus; assay: Tumor to liver radioactivity ratio was determined in mice at 6 hr after (iv) administration in presence of [125I]-BZA; conditions: in vivo
[8] = tested on: Mus musculus; assay: Tumor to lung radioactivity ratio was determined in mice at 1 hr after (iv) administration in presence of [125I]-BZA; conditions: in vivo
[9] = tested on: Mus musculus; assay: Tumor to lung radioactivity ratio was determined in mice at 24 hr after (iv) administration in presence of [125I]-BZA; conditions: in vivo
[10] = tested on: Mus musculus; assay: Tumor to lung radioactivity ratio was determined in mice at 3h after (iv) administration in presence of [125I]-BZA; conditions: in vivo
[11] = tested on: Mus musculus; assay: Tumor to lung radioactivity ratio was determined in mice at 6 hr after (iv) administration in presence of [125I]-BZA; conditions: in vivo
[12] = tested on: Mus musculus; assay: Biodistribution in tumor was determined at 1 hr in mice bearing C57B16 murine melanoma after (i.v.) administration; conditions: in vivo, iv
Outline: (§1)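 C57 mice carrying B16 melanotic melanoma, implanted s.c. as 5×10^5 viable cells. Tumours were palpable after 10 days. Mice received 0.74 MBq of the 99mTc-labeled complex by tail-vein injection. Groups of n = 3 were killed by exsanguination at each time point. Weighed tissue aliquots were gamma-counted immediately and expressed as decay-corrected %ID/g, mean ± sem.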

[13] = tested on: Mus musculus; assay: Biodistribution in tumor was determined at 24 hr in mice bearing C57B16 murine melanoma after (i.v.) administration; conditions: in vivo, iv; outline: as §1
[14] = tested on: Mus musculus; assay: Biodistribution in tumor was determined at 3h in mice bearing C57B16 murine melanoma after (i.v.) administration; conditions: in vivo, iv; outline: as §1
[15] = tested on: Mus musculus; assay: Biodistribution in tumor was determined at 6 hr in mice bearing C57B16 murine melanoma after (i.v.) administration; conditions: in vivo, iv; outline: as §1
[16] = tested on: Mus musculus; assay: Tumor to liver radioactivity ratio was determined in mice at 1 hr after (iv) administration in presence of [125I]-BZA; conditions: in vivo

Ratio [1]: 6.55
Ratio [2]: 37.33
Ratio [3]: 7.79
Ratio [4]: 17.58
Ratio [5]: 4.94
Ratio [6]: 1.1
Ratio [7]: 3.83
Ratio [8]: 0.62
Ratio [9]: 15.82
Ratio [10]: 0.69
Ratio [11]: 2.13
ID/g [12]: 6.75%
ID/g [13]: 0.79%
ID/g [14]: 3.85%
ID/g [15]: 3.53%
Ratio [16]: 1.12
SMILES: CCN(CC)CCNC(=O)c1ccc([125I])cc1
